{"source": "paper PMC7581536", "about": "(Journal of pharmaceutical and biomedical analysis, 2020)", "key": {"[1]": {"system": "KDMs", "conditions": "ref [18]–[19]; cited from earlier work"}, "[2]": {"system": "HIV-1", "conditions": "T cell lines, via inhibition of SHMT2; ref [23]; cited from earlier work"}, "[3]": {"assay": "Stability of JIB-04 in rat plasma", "format": "in vitro ADME", "conditions": "for RE (deviation from nominal concentration) / Calculated Concentration Mean ± SD: rat plasma; for Calculated Concentration Mean ± SD: n=6", "procedure,_shortened": "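Blank rat plasma spiked to 0.5, 1, 50 and 800 ng/mL, six replicates per condition. Held 18 h on bench at room temperature, 24 h in auto-sampler tray, or 3 months at −80°C. Freeze-thaw: three cycles of 2–3 h room-temperature thaw and 12–24 h at −80°C. Quantified against a same-day calibration curve; accuracy as RE%, precision as CV%.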"}, "[4]": {"system": "KDM5A", "conditions": "secondary targets KDM4D/4B/4A/6B/4C; ref [18], [20]–[21]; cited from earlier work"}, "[5]": {"assay": "Non-specific binding to plastic centrifuge tubes", "format": "physicochemical", "conditions": "neat solution, water as matrix"}, "[6]": {"assay": "Pharmacokinetic study of JIB-04 in rats after i.v. and oral administration", "format": "in vivo, rat", "procedure,_shortened": "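Male adult SD rats with jugular vein cannulas. IV: single 5 mg/kg via jugular vein (n=5) as aqueous suspension in 12.5% cremophor EL/12.5% DMSO; blood at 2 min–24 h. Oral: single 15 mg/kg (n=6); blood at 5 min–24 h. Heparinised plasma (4000 rpm, 15 min) held at −80°C. 20 µL plasma precipitated with ACN (5 ng/mL IS, 0.1% acetic acid); UHPLC-MS/MS MRM; non-compartmental analysis per rat.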"}, "[7]": {"assay": "Stability of stock solutions", "format": "physicochemical", "conditions": "stock solution (DMSO/ACN or ACN), 6 months at −20°C", "procedure,_shortened": "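Test compound stock at 2 mg/mL: 10 mg dissolved in 0.5 mL DMSO, then diluted with ACN. Internal standard stock at 100 µg/mL in ACN. Both kept at −20°C for 6 months.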"}, "[8]": {"conditions": "auto-sampler (10 °C 24hr), nominal 0.5 ng/mL"}, "[9]": {"conditions": "auto-sampler (10 °C 24hr), nominal 1 ng/mL"}, "[10]": {"conditions": "auto-sampler (10 °C 24hr), nominal 50 ng/mL"}, "[11]": {"conditions": "auto-sampler (10 °C 24hr), nominal 800 ng/mL"}, "[12]": {"conditions": "bench top (18hr, RT), nominal 0.5 ng/mL"}, "[13]": {"conditions": "bench top (18hr, RT), nominal 1 ng/mL"}, "[14]": {"conditions": "bench top (18hr, RT), nominal 50 ng/mL"}, "[15]": {"conditions": "bench top (18hr, RT), nominal 800 ng/mL"}, "[16]": {"conditions": "long-term (−80 °C, 3 months), nominal 0.5 ng/mL"}, "[17]": {"conditions": "long-term (−80 °C, 3 months), nominal 1 ng/mL"}, "[18]": {"conditions": "long-term (−80 °C, 3 months), nominal 50 ng/mL"}, "[19]": {"conditions": "long-term (−80 °C, 3 months), nominal 800 ng/mL"}, "[20]": {"conditions": "rats, oral 15 mg/kg, n=6, NCA (apparent)"}}}
{"compound": "Clc1ccc(NN=C(c2ccccc2)c2ccccn2)nc1", "note": "(single isomer, unassigned) [Z-isomer]", "values": [{"measurement": "activity against KDMs", "setting": "[1]", "value": "inactive"}]}
{"compound": "Clc1ccc(N/N=C(\\c2ccccc2)c2ccccn2)nc1", "note": "[JIB-04]", "values": [{"measurement": "block of HIV-1 Tat expression, transactivation, and virus replication", "setting": "[2]", "value": "potently and selectively blocks"}, {"measurement": "RE (deviation from nominal concentration)", "setting": "[3]; [8]", "value": "−3.2", "unit": "%"}, {"measurement": "Calculated Concentration Mean ± SD", "setting": "[3]; [8]", "value": "0.48 ± 0.01", "unit": "ng/mL"}, {"measurement": "RE (deviation from nominal concentration)", "setting": "[3]; [9]", "value": "−3.5", "unit": "%"}, {"measurement": "Calculated Concentration Mean ± SD", "setting": "[3]; [9]", "value": "0.97 ± 0.06", "unit": "ng/mL"}, {"measurement": "RE (deviation from nominal concentration)", "setting": "[3]; [10]", "value": "−2.7", "unit": "%"}, {"measurement": "Calculated Concentration Mean ± SD", "setting": "[3]; [10]", "value": "48.6 ± 3.3", "unit": "ng/mL"}, {"measurement": "RE (deviation from nominal concentration)", "setting": "[3]; [11]", "value": "−0.1", "unit": "%"}, {"measurement": "Calculated Concentration Mean ± SD", "setting": "[3]; [11]", "value": "799.0 ± 17.5", "unit": "ng/mL"}, {"measurement": "RE (deviation from nominal concentration)", "setting": "[3]; [12]", "value": 1.6, "unit": "%"}, {"measurement": "Calculated Concentration Mean ± SD", "setting": "[3]; [12]", "value": "0.51 ± 0.02", "unit": "ng/mL"}, {"measurement": "RE (deviation from nominal concentration)", "setting": "[3]; [13]", "value": "−6.9", "unit": "%"}, {"measurement": "Calculated Concentration Mean ± SD", "setting": "[3]; [13]", "value": "0.93 ± 0.05", "unit": "ng/mL"}, {"measurement": "RE (deviation from nominal concentration)", "setting": "[3]; [14]", "value": "−6.4", "unit": "%"}, {"measurement": "Calculated Concentration Mean ± SD", "setting": "[3]; [14]", "value": "46.8 ± 0.7", "unit": "ng/mL"}, {"measurement": "RE (deviation from nominal concentration)", "setting": "[3]; [15]", "value": 2.4, "unit": "%"}, {"measurement": "Calculated Concentration Mean ± SD", "setting": "[3]; [15]", "value": "819.0 ± 26.0", "unit": "ng/mL"}, {"measurement": "RE (deviation from nominal concentration)", "setting": "[3]; freeze and thaw (−80 °C to RT), nominal 0.5 ng/mL", "value": 1.4, "unit": "%"}, {"measurement": "RE (deviation from nominal concentration)", "setting": "[3]; freeze and thaw (−80 °C to RT), nominal 1 ng/mL", "value": "−0.8", "unit": "%"}, {"measurement": "RE (deviation from nominal concentration)", "setting": "[3]; freeze and thaw (−80 °C to RT), nominal 50 ng/mL", "value": "−2.1", "unit": "%"}, {"measurement": "RE (deviation from nominal concentration)", "setting": "[3]; freeze and thaw (−80 °C to RT), nominal 800 ng/mL", "value": "−0.9", "unit": "%"}, {"measurement": "Calculated Concentration Mean ± SD", "setting": "[3]; freeze and thaw (−80 °C to RT), three cycles, nominal 0.5 ng/mL", "value": "0.51 ± 0.01", "unit": "ng/mL"}, {"measurement": "Calculated Concentration Mean ± SD", "setting": "[3]; freeze and thaw (−80 °C to RT), three cycles, nominal 1 ng/mL", "value": "0.99 ± 0.03", "unit": "ng/mL"}, {"measurement": "Calculated Concentration Mean ± SD", "setting": "[3]; freeze and thaw (−80 °C to RT), three cycles, nominal 50 ng/mL", "value": "49.0 ± 1.3", "unit": "ng/mL"}, {"measurement": "Calculated Concentration Mean ± SD", "setting": "[3]; freeze and thaw (−80 °C to RT), three cycles, nominal 800 ng/mL", "value": "793.0 ± 16.2", "unit": "ng/mL"}, {"measurement": "RE (deviation from nominal concentration)", "setting": "[3]; [16]", "value": "−6.7", "unit": "%"}, {"measurement": "Calculated Concentration Mean ± SD", "setting": "[3]; [16]", "value": "0.47 ± 0.02", "unit": "ng/mL"}, {"measurement": "RE (deviation from nominal concentration)", "setting": "[3]; [17]", "value": "−6.9", "unit": "%"}, {"measurement": "Calculated Concentration Mean ± SD", "setting": "[3]; [17]", "value": "0.93 ± 0.05", "unit": "ng/mL"}, {"measurement": "RE (deviation from nominal concentration)", "setting": "[3]; [18]", "value": "−5.6", "unit": "%"}, {"measurement": "Calculated Concentration Mean ± SD", "setting": "[3]; [18]", "value": "47.2 ± 1.3", "unit": "ng/mL"}, {"measurement": "RE (deviation from nominal concentration)", "setting": "[3]; [19]", "value": "−6.9", "unit": "%"}, {"measurement": "Calculated Concentration Mean ± SD", "setting": "[3]; [19]", "value": "745.0 ± 20.8", "unit": "ng/mL"}, {"measurement": "storage stability of plasma samples", "setting": "[3]; stored at −80 °C for as long as 3 months", "value": "without apparent alteration"}, {"measurement": "degradation in rat plasma", "setting": "[3]; under the experimental conditions (Table 4)", "value": "no significant degradation"}, {"measurement": "inhibitory activity against KDM5A", "setting": "[4]", "value": "maximal inhibitory activity"}, {"measurement": "non-specific binding to plastic centrifuge tubes", "setting": "[5]", "value": "strongly binding"}, {"measurement": "concentrations in pharmacokinetic samples", "setting": "[6]; rat plasma, i.v. and oral samples", "value": "0.002 to 6", "unit": "µg/mL"}, {"measurement": "plasma concentration", "setting": "[6]; rats, i.v. 5 mg/kg, after 24 h", "value": "0.003 ± 0.001", "unit": "µg/mL"}, {"measurement": "plasma concentration", "setting": "[6]; rats, i.v. 5 mg/kg, at 2 min", "value": "5.27 ± 0.5272", "unit": "µg/mL"}, {"measurement": "AUC 0→24", "setting": "[6]; rats, i.v. 5 mg/kg, n=5, NCA", "value": "3.6616 ± 0.3714", "unit": "µg·h/mL"}, {"measurement": "AUC 0→inf", "setting": "[6]; rats, i.v. 5 mg/kg, n=5, NCA", "value": "3.6782 ± 0.369", "unit": "µg·h/mL"}, {"measurement": "CL", "setting": "[6]; rats, i.v. 5 mg/kg, n=5, NCA", "value": "1.3707 ± 0.1417", "unit": "L/h/kg"}, {"measurement": "Half-life", "setting": "[6]; rats, i.v. 5 mg/kg, n=5, NCA", "value": "3.70 ± 0.5", "unit": "h"}, {"measurement": "MRT", "setting": "[6]; rats, i.v. 5 mg/kg, n=5, NCA", "value": "2.6 ± 0.3", "unit": "h"}, {"measurement": "Vd", "setting": "[6]; rats, i.v. 5 mg/kg, n=5, NCA", "value": "7.3576 ± 1.5306", "unit": "L/kg"}, {"measurement": "E/Z ratio in plasma", "setting": "[6]; rats, i.v. samples, 5 min", "value": 72}, {"measurement": "E/Z ratio in plasma", "setting": "[6]; rats, i.v. samples, 2 h", "value": 27}, {"measurement": "E/Z ratio in plasma", "setting": "[6]; rats, i.v. samples, 24 h", "value": 0.6}, {"measurement": "time to reach Cmax (range among subjects)", "setting": "[6]; rats, oral 15 mg/kg", "value": "0.5 ~ 4 h"}, {"measurement": "oral bioavailability (F)", "setting": "[6]; rats, oral 15 mg/kg vs i.v. 5 mg/kg", "value": 44.4, "unit": "%"}, {"measurement": "AUC 0→24", "setting": "[6]; rats, oral 15 mg/kg, n=6, NCA", "value": "4.8808 ± 1.0153", "unit": "µg·h/mL"}, {"measurement": "AUC 0→inf", "setting": "[6]; rats, oral 15 mg/kg, n=6, NCA", "value": "4.9047 ± 1.0197", "unit": "µg·h/mL"}, {"measurement": "Cmax", "setting": "[6]; rats, oral 15 mg/kg, n=6, NCA", "value": "0.8127 ± 0.2012", "unit": "µg/mL"}, {"measurement": "Half-life", "setting": "[6]; rats, oral 15 mg/kg, n=6, NCA", "value": "3.2 ± 0.2", "unit": "h"}, {"measurement": "MRT", "setting": "[6]; rats, oral 15 mg/kg, n=6, NCA", "value": "4.4 ± 0.3", "unit": "h"}, {"measurement": "Tmax", "setting": "[6]; rats, oral 15 mg/kg, n=6, NCA", "value": "1.5 ± 1.4", "unit": "h"}, {"measurement": "CL", "setting": "[6]; [20]", "value": "3.2342 ± 0.0763", "unit": "L/h/kg"}, {"measurement": "Vd", "setting": "[6]; [20]", "value": "14.9234 ± 3.6699", "unit": "L/kg"}, {"measurement": "plasma concentration", "setting": "[6]; rats, oral 15 mg/kg, within 5 min", "value": "0.1229 ± 0.051", "unit": "µg/mL"}, {"measurement": "E/Z ratio in plasma", "setting": "[6]; rats, oral samples, 5 min", "value": 40}, {"measurement": "E/Z ratio in plasma", "setting": "[6]; rats, oral samples, 2 h", "value": 9}, {"measurement": "E/Z ratio in plasma", "setting": "[6]; rats, oral samples, 24 h", "value": 2.3}, {"measurement": "stability of stock solution", "setting": "[7]", "value": "stable"}]}
